Measurements published in ChEMBL document CHEMBL5055648, “Design, synthesis, and biological evaluation of novel Bcr-AblT315I inhibitors incorporating amino acids as flexible linker” (Bioorg Med Chem, 2021).
pIC50: −log10 of the molar value. Active and inactive are the calls of the source. The calls are words filed in the database; no cut-off is given here.

Assays:
[1] = biological target: Bcr/Abl fusion protein (Homo sapiens, UniProt P00519, T315I); assay: Inhibition of wild type Bcr-Abl T315I mutant (unknown origin) incubated for 1 hr in presence of ATP by ADP-Glo kinase assay; type: protein assay
[2] = system: K562; assay: Antiproliferative activity against human K562 cells assessed as inhibition of cell proliferation incubated for 48 hrs by MTT assay; type: functional, cell-based; details: K562, 48 h
In short: (§1)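 MTT growth assay. K562 and K562R (T315I) cells grown in RPMI 1640 with 10% FBS. Hek293 and EA.hy926 cells grown in DMEM with 10% FBS. About 2.5 × 10^3 exponential-phase cells per well, preincubated 12 h at 37 °C in 5% CO2. Serially diluted compounds added for 48 h, then MTT at 0.5 mg/mL final for 4 h. Formazan dissolved in DMSO, A490 read, IC50 calculated from inhibition ratios.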

[3] = biological target: Bcr/Abl fusion protein (Homo sapiens, UniProt P00519); assay: Inhibition of wild type Bcr-Abl (unknown origin) incubated for 1 hr in presence of ATP by ADP-Glo kinase assay; type: protein assay
[4] = system: K-562R; assay: Antiproliferative activity against T315I mutant expressing human K-562R cells assessed as inhibition of cell proliferation at 100 uM incubated for 48 hrs by MTT assay relative to control; type: functional; in short: as §1
[5] = biological target: T1, Bcr/Abl fusion protein (Homo sapiens) (UniProt P00519+P11274); assay: Inhibition of Bcr-Abl phosphorylation in human K562 cells at 10 uM measured after 48 hrs by Western blot analysis; type: cell-based
In short: (§2)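 Western blot. K562 cells treated 48 h with DMSO vehicle or compound at 1, 5, 10 or 15 µM. Lysates were normalized by BCA and equal protein run on SDS-PAGE, then transferred to PVDF and blocked in 5% milk/TBS-0.1% Tween-20. Probed overnight at 4 °C with p-Bcr-Abl and GAPDH antibodies, then with HRP secondaries for 2 h at room temperature. Read-out was p-Bcr-Abl/GAPDH ratio.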

[6] = system: K562; assay: Induction of apoptosis in human K562 cells assessed as viable cells at 20 uM after 48 hrs by annexinV/FITC-propidium iodide staining based flow cytometry (reference value: 84.19 %); type: functional; details: read-out: Activity
[7] = system: K562; assay: Induction of apoptosis in human K562 cells assessed as necrotic cells at 1 uM after 48 hrs by annexinV/FITC-propidium iodide staining based flow cytometry (reference value: 0.23 %); type: functional
[8] = system: K562; assay: Induction of apoptosis in human K562 cells assessed as late apoptotic cells at 20 uM after 48 hrs by annexinV/FITC-propidium iodide staining based flow cytometry (reference value: 12.60 %); type: functional
[9] = system: K562; assay: Induction of apoptosis in human K562 cells assessed as viable cells at 1 uM after 48 hrs by annexinV/FITC-propidium iodide staining based flow cytometry (reference value: 84.19 %); type: functional; details: read-out: Activity
[10] = system: EA.hy 926; assay: Cytotoxicity against human EA.hy926 cells assessed as cell growth inhibition incubated for 48 hrs by MTT assay; type: cell-based; details: ea.hy 926, 48 h; in short: as §1
[11] = system: K-562R; assay: Antiproliferative activity against T315I mutant expressing human K-562R cells assessed as inhibition of cell proliferation incubated for 48 hrs by MTT assay; type: functional, cell-based; in short: as §1
[12] = system: K562; assay: Induction of apoptosis in human K562 cells assessed as early apoptotic cells at 10 uM after 48 hrs by annexinV/FITC-propidium iodide staining based flow cytometry (reference value: 2.98 %); type: functional
[13] = system: K562; assay: Induction of apoptosis in human K562 cells assessed as early apoptotic cells at 20 uM after 48 hrs by annexinV/FITC-propidium iodide staining based flow cytometry (reference value: 2.98 %); type: functional
[14] = system: K562; assay: Induction of apoptosis in human K562 cells assessed as necrotic cells at 20 uM after 48 hrs by annexinV/FITC-propidium iodide staining based flow cytometry (reference value: 0.23 %); type: functional
[15] = system: K562; assay: Induction of apoptosis in human K562 cells assessed as late apoptotic cells at 1 uM after 48 hrs by annexinV/FITC-propidium iodide staining based flow cytometry (reference value: 12.60 %); type: functional
[16] = system: K562; assay: Induction of apoptosis in human K562 cells assessed as late apoptotic cells at 10 uM after 48 hrs by annexinV/FITC-propidium iodide staining based flow cytometry (reference value: 12.60 %); type: functional
[17] = system: K562; assay: Induction of apoptosis in human K562 cells assessed as necrotic cells at 10 uM after 48 hrs by annexinV/FITC-propidium iodide staining based flow cytometry (reference value: 0.23 %); type: functional
[18] = biological target: T1, Bcr/Abl fusion protein (Homo sapiens); assay: Inhibition of Bcr-Abl in human K562 cells assessed as decrease in tyrosine phosphorylation measured after 48 hrs by Western blot analysis; type: cell-based; details: dose 1-15 µM; in short: as §2
[19] = system: K562; assay: Induction of apoptosis in human K562 cells assessed as viable cells at 10 uM after 48 hrs by annexinV/FITC-propidium iodide staining based flow cytometry (reference value: 84.19 %); type: functional; details: read-out: Activity
[20] = system: HEK293; assay: Cytotoxicity against human HEK293 cells assessed as cell growth inhibition incubated for 48 hrs by MTT assay; type: cell-based; details: hek293, 48 h; in short: as §1
[21] = system: K562; assay: Induction of apoptosis in human K562 cells assessed as early apoptotic cells at 1 uM after 48 hrs by annexinV/FITC-propidium iodide staining based flow cytometry (reference value: 2.98 %); type: functional

| SMILES | pIC50 [1] | pIC50 [2] | pIC50 [3] | further results |
| --- | --- | --- | --- | --- |
| CCN(CC)C(=O)c1cncc(-c2cccc(C(=O)N[C@@H](C)C(=O)Nc3ccc(Cl)c(C(F)(F)F)c3)c2)c1 | 4.07 | 4.52 | 6.54 | – |
| Cc1ccc(NC(=O)c2ccc(CN3CCN(C)CC3)cc2)cc1Nc1nccc(-c2cccnc2)n1 [IMATINIB] | – | – | – | inhibition at 100 µM [4]: 45% |
| O=C(NC1CC1)c1cncc(-c2cccc(C(=O)N[C@H]3CN[C@@H](C(=O)Nc4ccc(Cl)c(C(F)(F)F)c4)C3)c2)c1 | 4.57 | 4.56 | 4.80 | – |
| O=C(NC1CC1)c1cncc(-c2ccc(C(=O)N[C@H]3CN[C@@H](C(=O)Nc4ccc(Cl)c(C(F)(F)F)c4)C3)cc2)c1 | 4.41 | 4.19 | 4.21 | – |
| C[C@H](NC(=O)c1ccc(-c2ccc(NC(=O)C(C)(C)C)nc2)cc1)C(=O)Nc1ccc(Cl)c(C(F)(F)F)c1 | 6.28 | 5.13 | 7.39 | inhibition [5]: Active; viability at 20 µM [6]: 35.9%; Activity [7]: 0.98%; Activity [8]: 50.94%; viability at 1 µM [9]: 74.5%; Activity [10]: Non-Toxic; pIC50 [11]: 5.04; Activity [12]: 10.03%; Activity [13]: 11.48%; Activity [14]: 1.65%; Activity [15]: 21.11%; Activity [16]: 48.96%; Activity [17]: 4.57%; inhibition [18]: Dose-dependent effect; viability at 10 µM [19]: 36.5%; Activity [20]: Non-Toxic; Activity [21]: 3.39% |
| CS(=O)(=O)Nc1ccc(-c2cccc(C(=O)N[C@H]3CN[C@@H](C(=O)Nc4ccc(Cl)c(C(F)(F)F)c4)C3)c2)cn1 | 4.79 | 4.61 | 5.19 | – |
| CC(C)(C)C(=O)Nc1ccc(-c2ccc(C(=O)N[C@H]3CN[C@@H](C(=O)Nc4ccc(Cl)c(C(F)(F)F)c4)C3)cc2)cn1 | 4.30 | 4.94 | 5.58 | – |
| CC(=O)Nc1ccc(-c2cccc(C(=O)N[C@H]3CN[C@@H](C(=O)Nc4ccc(Cl)c(C(F)(F)F)c4)C3)c2)cn1 | 4.61 | 5.06 | 6.31 | – |
| CC(=O)Nc1ccc(-c2cccc(C(=O)N[C@@H](C)C(=O)Nc3ccc(Cl)c(C(F)(F)F)c3)c2)cn1 | 4.41 | 4.37 | 6.22 | – |
| C[C@H](NC(=O)c1cccc(-c2ccc(NC(=O)C(C)(C)C)nc2)c1)C(=O)Nc1ccc(Cl)c(C(F)(F)F)c1 | 3.61 | 4.74 | 5.35 | – |
| CC(C)(C)C(=O)Nc1ccc(-c2cccc(C(=O)N[C@H]3CN[C@@H](C(=O)Nc4ccc(Cl)c(C(F)(F)F)c4)C3)c2)cn1 | 3.83 | 4.55 | 5.33 | – |
| C[C@H](NC(=O)c1cccc(-c2ccc(N)nc2)c1)C(=O)Nc1ccc(Cl)c(C(F)(F)F)c1 | 4.06 | 5.09 | 5.36 | – |
| C[C@H](NC(=O)c1cccc(-c2cncc(C(=O)NCCN(C)C)c2)c1)C(=O)Nc1ccc(Cl)c(C(F)(F)F)c1 | 5.62 | 5.10 | 6.19 | – |
| Nc1ccc(-c2ccc(C(=O)N[C@H]3CN[C@@H](C(=O)Nc4ccc(Cl)c(C(F)(F)F)c4)C3)cc2)cn1 | 4.85 | 5.04 | 5.04 | – |
| Cc1ccc(C(=O)Nc2ccc(CN3CCN(C)CC3)c(C(F)(F)F)c2)cc1C#Cc1cnc2cccnn12 [PONATINIB] | – | – | – | pIC50 [11]: 7.03 |

Continued, in another order:

| pIC50 [1] | pIC50 [2] | pIC50 [3] | SMILES | further results |
| --- | --- | --- | --- | --- |
| 4.43 | 4.35 | 6.82 | CS(=O)(=O)Nc1ccc(-c2ccc(C(=O)N[C@H]3CN[C@@H](C(=O)Nc4ccc(Cl)c(C(F)(F)F)c4)C3)cc2)cn1 | – |
| 5.30 | 3.40 | 5.03 | C[C@H](NC(=O)c1ccc(-c2cncc(C(=O)NC3CC3)c2)cc1)C(=O)Nc1ccc(Cl)c(C(F)(F)F)c1 | – |
| 4.37 | 4.60 | 5.43 | CCN(CC)C(=O)c1cncc(-c2cccc(C(=O)N[C@H]3CN[C@@H](C(=O)Nc4ccc(Cl)c(C(F)(F)F)c4)C3)c2)c1 | – |
| 4.65 | 3.97 | 6.70 | CC(=O)Nc1ccc(-c2ccc(C(=O)N[C@@H](C)C(=O)Nc3ccc(Cl)c(C(F)(F)F)c3)cc2)cn1 | – |
| 3.89 | 5.33 | 5.48 | C[C@H](NC(=O)c1cccc(-c2ccc(NS(C)(=O)=O)nc2)c1)C(=O)Nc1ccc(Cl)c(C(F)(F)F)c1 | – |
| 5.12 | 5.23 | 6.11 | C[C@H](NC(=O)c1ccc(-c2ccc(N)nc2)cc1)C(=O)Nc1ccc(Cl)c(C(F)(F)F)c1 | – |
| 3.99 | 4.70 | 4.92 | Nc1ccc(-c2cccc(C(=O)N[C@H]3CN[C@@H](C(=O)Nc4ccc(Cl)c(C(F)(F)F)c4)C3)c2)cn1 | – |
| 5.11 | 4.82 | 5.84 | C[C@H](NC(=O)c1cccc(-c2cncc(C(=O)NC3CC3)c2)c1)C(=O)Nc1ccc(Cl)c(C(F)(F)F)c1 | – |
| 4.89 | 4.64 | 4.46 | CC(=O)Nc1ccc(-c2ccc(C(=O)N[C@H]3CN[C@@H](C(=O)Nc4ccc(Cl)c(C(F)(F)F)c4)C3)cc2)cn1 | – |
| 5.64 | 5.33 | 5.18 | C[C@H](NC(=O)c1ccc(-c2cncc(C(=O)NCCN(C)C)c2)cc1)C(=O)Nc1ccc(Cl)c(C(F)(F)F)c1 | – |
| 4.66 | 5.34 | 5.37 | CN(C)CCNC(=O)c1cncc(-c2ccc(C(=O)N[C@H]3CN[C@@H](C(=O)Nc4ccc(Cl)c(C(F)(F)F)c4)C3)cc2)c1 | – |
| 4.66 | 4.70 | 5.62 | CN(C)CCNC(=O)c1cncc(-c2cccc(C(=O)N[C@H]3CN[C@@H](C(=O)Nc4ccc(Cl)c(C(F)(F)F)c4)C3)c2)c1 | – |
| 5.00 | 5.14 | 5.42 | C[C@H](NC(=O)c1ccc(-c2ccc(NS(C)(=O)=O)nc2)cc1)C(=O)Nc1ccc(Cl)c(C(F)(F)F)c1 | – |
| 4.22 | 4.69 | 7.96 | CCN(CC)C(=O)c1cncc(-c2ccc(C(=O)N[C@@H](C)C(=O)Nc3ccc(Cl)c(C(F)(F)F)c3)cc2)c1 | – |
| 4.30 | 4.26 | 5.13 | CCN(CC)C(=O)c1cncc(-c2ccc(C(=O)N[C@H]3CN[C@@H](C(=O)Nc4ccc(Cl)c(C(F)(F)F)c4)C3)cc2)c1 | – |
